Results taken from ChEMBL document CHEMBL4118253, “Expedient synthesis and biological evaluation of alkenyl acyclic nucleoside phosphonate prodrugs” (Bioorg Med Chem, 2018).

Tests used:
[1] = tested on: Punta Toro virus; assay: Antiviral activity against Punta Toro virus infected in African green monkey Vero cells assessed as inhibition of virus-induced cytopathicity; format: functional, organism-based
[2] = tested on: Human alphaherpesvirus 3; assay: Antiviral activity against thymidine kinase expressing Varicella-Zoster virus infected in HEL cells assessed as reduction in virus plaque formation; format: functional, organism-based; conditions: Human alphaherpesvirus 3, HEL
[3] = tested on: Yellow fever virus; assay: Antiviral activity against Yellow fever virus infected in African green monkey Vero cells assessed as inhibition of virus-induced cytopathicity; format: functional, organism-based
[4] = tested on: Human betaherpesvirus 5; assay: Antiviral activity against Human cytomegalovirus AD169 infected in HEL cells assessed as inhibition of virus-induced cytopathicity; format: functional, organism-based; conditions: Human betaherpesvirus 5, AD169, HEL
[5] = tested on: Human adenovirus 2; assay: Antiviral activity against Adenovirus 2 infected in HEL cells assessed as inhibition of virus-induced cytopathicity; format: functional, organism-based; conditions: Human mastadenovirus C
[6] = tested on: Influenza A virus; assay: Antiviral activity against Influenza A virus H1N1 infected in MDCK cells assessed as inhibition of virus-induced visual cytopathicity; format: functional, organism-based
[7] = tested on: Influenza B virus; assay: Antiviral activity against Influenza B virus infected in MDCK cells assessed as inhibition of virus-induced cytopathicity by MTS assay; format: functional, organism-based
[8] = tested on: Influenza A virus H3N2; assay: Antiviral activity against Influenza A virus H3N2 infected in MDCK cells assessed as inhibition of virus-induced visual cytopathicity; format: functional, organism-based
[9] = tested on: Influenza B virus; assay: Antiviral activity against Influenza B virus infected in MDCK cells assessed as inhibition of virus-induced visual cytopathicity; format: functional, organism-based
[10] = Cytotoxicity against HEL cells assessed as alteration of cell morphology by microscopic analysis; format: cell-based; conditions: human
How it was run: (§1)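 The value is the minimal cytotoxic concentration (MCC), the lowest concentration that causes a microscopically visible change in cell morphology. It was read in the same HEL or Vero cell cultures used for the antiviral tests.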

[11] = tested on: Coxsackievirus B4; assay: Antiviral activity against Coxsackie virus B4 infected in African green monkey Vero cells assessed as inhibition of virus-induced cytopathicity; format: functional, organism-based; conditions: Enterovirus B
[12] = tested on: Human alphaherpesvirus 3; assay: Antiviral activity against thymidine kinase deficient Varicella-Zoster virus infected in HEL cells assessed as reduction in virus plaque formation; format: functional, organism-based; conditions: Human alphaherpesvirus 3, HEL
[13] = tested on: Human alphaherpesvirus 1; assay: Antiviral activity against acyclovir-resistant thymidine kinase deficient Herpes simplex virus 1 KOS infected in HEL cells assessed as inhibition of virus-induced cytopathicity; format: functional, organism-based; conditions: Human alphaherpesvirus 1, KOS
[14] = tested on: Human alphaherpesvirus 1; assay: Antiviral activity against Herpes simplex virus 1 KOS infected in HEL cells assessed as inhibition of virus-induced cytopathicity; format: functional, organism-based; conditions: Human alphaherpesvirus 1, KOS
[15] = tested on: Mammalian orthoreovirus 1; assay: Antiviral activity against Reovirus-1 infected in human HeLa cells assessed as inhibition of virus-induced cytopathicity; format: functional, organism-based; conditions: Mammalian orthoreovirus 1, HeLa
[16] = Cytotoxicity against African green monkey Vero cells assessed as alteration of cell morphology by microscopic analysis; format: cell-based; conditions: chlorocebus sabaeus; how it was run: as §1
[17] = tested on: Influenza A virus; assay: Antiviral activity against Influenza A virus H1N1 infected in MDCK cells assessed as inhibition of virus-induced cytopathicity by MTS assay; format: functional, organism-based
[18] = Cytotoxicity against MDCK cells assessed as alteration of cell morphology by microscopic analysis; format: cell-based, Canis lupus familiaris; conditions: dog
[19] = tested on: Human betaherpesvirus 5; assay: Antiviral activity against Human cytomegalovirus Davis infected in HEL cells assessed as inhibition of virus-induced cytopathicity; format: functional, organism-based; conditions: Human betaherpesvirus 5, Davis
[20] = tested on: Respiratory syncytial virus; assay: Antiviral activity against Respiratory syncytial virus infected in human HeLa cells assessed as inhibition of virus-induced cytopathicity; format: functional, organism-based
[21] = tested on: Sindbis virus; assay: Antiviral activity against Sindbis Virus infected in African green monkey Vero cells assessed as inhibition of virus-induced cytopathicity; format: functional, organism-based
[22] = tested on: Vesicular stomatitis virus; assay: Antiviral activity against Vesicular stomatitis virus infected in human HeLa cells assessed as inhibition of virus-induced cytopathicity; format: functional, organism-based
[23] = tested on: Influenza A virus H3N2; assay: Antiviral activity against Influenza A virus H3N2 infected in MDCK cells assessed as inhibition of virus-induced cytopathicity by MTS assay; format: functional, organism-based
[24] = tested on: Human coronavirus 229E; assay: Antiviral activity against Human coronavirus 229E infected in HEL cells assessed as inhibition of virus-induced cytopathicity; format: functional, organism-based
[25] = Cytotoxicity against human HeLa cells assessed as alteration of cell morphology by microscopic analysis; format: cell-based
[26] = tested on: Vaccinia virus; assay: Antiviral activity against Vaccinia virus infected in HEL cells assessed as inhibition of virus-induced cytopathicity; format: functional, organism-based; conditions: Orthopoxvirus vaccinia
[27] = tested on: Human respirovirus 3; assay: Antiviral activity against Parainfluenza virus 3 infected in human HeLa cells assessed as inhibition of virus-induced cytopathicity; format: functional, organism-based; conditions: Human respirovirus 3, HeLa
[28] = tested on: Human alphaherpesvirus 2; assay: Antiviral activity against Herpes simplex virus 2 G infected in HEL cells assessed as inhibition of virus-induced cytopathicity; format: functional, organism-based; conditions: Human alphaherpesvirus 2, strain G

SMILES	EC50 [1] [µM]	EC50 [3] [µM]	EC50 [5] [µM]	EC50 [6] [µM]	EC50 [7] [µM]	EC50 [8] [µM]	EC50 [9] [µM]	MCC [10] [µM]	EC50 [11] [µM]	EC50 [12] [µM]	EC50 [13] [µM]	EC50 [15] [µM]	MCC [16] [µM]	EC50 [17] [µM]	MCC [18] [µM]	EC50 [19] [µM]	EC50 [20] [µM]	EC50 [23] [µM]	EC50 [26] [µM]	EC50 [27] [µM]	further results
C/C(=C\CP(=O)(N[C@@H](C)C(=O)OCc1ccccc1)Oc1cccc2ccccc12)Cn1cc(C)c(=O)[nH]c1=O (stereo not given in full)	> 100	> 100	> 100	> 100	> 100	> 100	> 100	> 100	> 100	55.3	> 100	> 100	> 100	> 100	> 100	> 100	> 100	> 100	> 100	> 100	EC50 [2]: 34.2 µM; EC50 [4]: > 100 µM; EC50 [14]: > 100 µM; EC50 [21]: > 100 µM; EC50 [22]: > 100 µM; EC50 [24]: > 100 µM; MCC [25]: > 100 µM; EC50 [28]: > 100 µM
C/C(=C\CP(=O)(N[C@@H](C)C(=O)OCc1ccccc1)Oc1ccccc1)Cn1cc(C)c(=O)[nH]c1=O (stereo not given in full)	> 100	> 100	> 100	> 100	> 100	> 100	> 100	> 100	> 100	46.7	> 100	> 100	> 100	> 100	> 100	> 100	> 100	> 100	> 100	> 100	EC50 [2]: 55.7 µM; EC50 [4]: > 100 µM; EC50 [14]: > 100 µM; EC50 [21]: > 100 µM; EC50 [22]: > 100 µM; EC50 [24]: > 100 µM; MCC [25]: > 100 µM; EC50 [28]: > 100 µM
C/C(=C\CP(=O)(N[C@@H](C)C(=O)OC(C)C)Oc1cccc2ccccc12)Cn1cc(C)c(=O)[nH]c1=O (stereo not given in full)	> 100	> 100	> 100	> 100	> 100	> 100	> 100	> 100	> 100	> 100	> 100	> 100	≥ 20	> 100	> 100	> 100	> 100	> 100	> 100	> 100	EC50 [4]: > 100 µM; EC50 [14]: > 100 µM; EC50 [21]: > 100 µM; EC50 [22]: > 100 µM; EC50 [24]: > 100 µM; MCC [25]: ≥ 20 µM; EC50 [28]: > 100 µM
C/C(=C/CP(=O)(N[C@@H](C)C(=O)OC(C)C)Oc1cccc2c1CCCC2)Cn1cc(C)c(=O)[nH]c1=O (stereo not given in full)	45	58	> 100	> 100	> 100	> 100	> 100	100	58	> 20	> 100	> 100	> 100	> 100	100	> 20	> 100	> 100	> 100	> 100	EC50 [2]: > 20 µM; EC50 [14]: > 100 µM; EC50 [21]: 45 µM; EC50 [22]: > 100 µM; EC50 [24]: > 100 µM; MCC [25]: > 100 µM; EC50 [28]: > 100 µM
C/C(=C\CP(=O)(N[C@@H](C)C(=O)OCc1ccccc1)Oc1cccc2c1CCCC2)Cn1cc(C)c(=O)[nH]c1=O (stereo not given in full)	> 100	> 100	> 100	> 100	> 100	> 100	> 100	> 100	> 100	47.2	> 100	> 100	≥ 100	> 100	> 100	> 100	> 100	> 100	> 100	> 100	EC50 [2]: 50.2 µM; EC50 [4]: > 100 µM; EC50 [14]: > 100 µM; EC50 [21]: > 100 µM; EC50 [22]: > 100 µM; EC50 [24]: > 100 µM; MCC [25]: ≥ 100 µM; EC50 [28]: > 100 µM
C/C(=C\CP(=O)(N[C@@H](C)C(=O)OC(C)C)Oc1ccccc1)Cn1cc(C)c(=O)[nH]c1=O (stereo not given in full)	> 100	> 100	> 100	> 100	> 100	> 100	> 100	> 100	> 100	> 100	> 100	> 100	≥ 20	> 100	> 100	> 100	> 100	> 100	> 100	> 100	EC50 [2]: 76.5 µM; EC50 [4]: > 100 µM; EC50 [14]: > 100 µM; EC50 [21]: > 100 µM; EC50 [22]: > 100 µM; EC50 [24]: > 100 µM; MCC [25]: ≥ 20 µM; EC50 [28]: > 100 µM
C/C(=C/CP(=O)(N[C@@H](C)C(=O)OCc1ccccc1)Oc1cccc2c1CCCC2)Cn1cc(C)c(=O)[nH]c1=O (stereo not given in full)	> 100	> 100	> 100	> 100	> 100	> 100	> 100	> 100	> 100	65.1	> 100	> 100	≥ 20	> 100	> 100	76.5	> 100	> 100	> 100	> 100	EC50 [2]: 17 µM; EC50 [14]: > 100 µM; EC50 [21]: > 100 µM; EC50 [22]: > 100 µM; EC50 [24]: > 100 µM; MCC [25]: ≥ 20 µM; EC50 [28]: > 100 µM
Nc1nc2c(ncn2COCCO)c(=O)[nH]1 [ACYCLOVIR]	–	–	–	–	–	–	–	250 to 440	–	–	126	–	–	–	–	–	–	–	> 250	–	–
Cc1cn([C@H]2C[C@H](F)[C@@H](CO)O2)c(=O)[nH]c1=O [ALOVUDINE]	–	–	1.2	–	–	–	–	> 250	–	–	–	–	–	–	–	–	–	–	–	–	–
NC12CC3CC(CC(C3)C1)C2 [AMANTADINE]	–	–	–	1.8	> 100	2	> 100	–	–	–	–	–	–	1.4	> 100	–	–	1.6	–	–	–
O=c1[nH]c(=O)n([C@H]2C[C@H](O)[C@@H](CO)O2)cc1/C=C/Br [BRIVUDINE]	–	–	–	–	–	–	–	250 to 300	–	0.57	–	–	–	–	–	–	–	–	19	–	–
Nc1ccn(C[C@@H](CO)OCP(=O)(O)O)c(=O)n1 [CIDOFOVIR]	–	–	22	–	–	–	–	> 250	–	–	–	–	–	–	–	–	–	–	37	–	EC50 [4]: 1.24 µM
Nc1nc2c(ncn2COC(CO)CO)c(=O)[nH]1 [GANCICLOVIR]	–	–	–	–	–	–	–	> 100	–	–	–	–	–	–	–	2.29	–	–	> 100	–	EC50 [4]: 11.4 µM
COc1c(C)c2c(c(O)c1C/C=C(\C)CCC(=O)O)C(=O)OC2 [MYCOPHENOLIC ACID]	6.1	–	–	–	–	–	–	–	> 100	–	–	6.8	> 100	–	–	–	–	–	–	0.4	–
CCOC(=O)C1=C[C@@H](OC(CC)CC)[C@H](NC(C)=O)[C@@H](N)C1 [OSELTAMIVIR]	–	–	–	1.5	–	> 100	2.9	–	–	–	–	–	–	0.2	> 100	–	–	> 100	–	–	–
NC(=O)c1ncn([C@@H]2O[C@H](CO)[C@@H](O)[C@H]2O)n1 [RIBAVIRIN]	–	> 250	–	–	–	–	–	–	> 250	–	–	> 250	> 250	–	> 100	–	25	–	–	95	EC50 [21]: > 250 µM; MCC [25]: > 250 µM
CC(N)C12CC3CC(CC(C3)C1)C2 (stereo not given) [RIMANTADINE]	–	–	–	> 200	> 200	0.4	> 200	–	–	–	–	–	–	> 200	> 200	–	–	0.7	–	–	–
Nc1ccn([C@H]2CC[C@@H](CO)O2)c(=O)n1 [ZALCITABINE]	–	–	10	–	–	–	–	> 250	–	–	–	–	–	–	–	–	–	–	–	–	–
